In publication PMC10925246 (bioRxiv, 2024):
Ends that are not written are not given here.

Experiments:
PotH = molecular target: T1, PotH (Escherichia coli, UniProt P31135); format: binding, E. coli; settings: overnight 4°C, 0.15 M NaCl; eluted with 0.5 and 1 M KCl, not 0.3 M KCl; n = 3 experiments
T1 sequence (P31135 1-317): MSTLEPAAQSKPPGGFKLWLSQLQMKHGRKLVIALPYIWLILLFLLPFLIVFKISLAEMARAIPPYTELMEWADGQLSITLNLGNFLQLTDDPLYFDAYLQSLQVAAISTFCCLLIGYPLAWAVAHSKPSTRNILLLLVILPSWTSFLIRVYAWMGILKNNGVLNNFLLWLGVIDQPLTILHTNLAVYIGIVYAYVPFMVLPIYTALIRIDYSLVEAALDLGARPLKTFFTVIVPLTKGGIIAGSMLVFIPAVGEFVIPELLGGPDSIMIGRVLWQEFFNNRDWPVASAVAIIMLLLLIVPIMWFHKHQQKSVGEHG
Summary of the method: (§1)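 Cys-extended test peptide (2 mg) was coupled to SulfoLink resin in 50 mM Tris pH 8.5, 5 mM EDTA, 3 h room temperature. His-tagged transporter was Ni-Sepharose purified (4 h, 4°C; imidazole elution) and applied to the column; the flowthrough was collected. Columns were washed with 10 mM HEPES, 0.05% dodecyl-maltoside, 0.15 M KCl, then step-eluted with 0.3, 0.5, 1.0 M KCl. Unboiled fractions went to 4–20% SDS-PAGE and anti-His (1 µg/ml, overnight 4°C) western with IRDye secondary.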

FeoB = format: binding, P. aeruginosa PAO1; settings: overnight 4°C, 0.15 M NaCl; eluted with 0.5 and 1 M KCl, not 0.3 M KCl; n = 3 experiments
Summary of the method: as §1

thrombin = thrombin (Homo sapiens, UniProt P00734); assay: N-104 affinity column screen of human tears, thrombin western blot; format: binding; settings: pooled human basal tears, 5 hours 4°C, KCl elution, anti-thrombin western blot
Summary of the method: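 Basal tears were collected 5 min on Schirmer strips after 0.5% proparacaine, eluted at 4°C in phosphate-buffered saline and pooled (170 µl). The pool was diluted fivefold with protease inhibitors, agarose-precleared, and split by protein between test-peptide and control-peptide columns for 5 h at 4°C. Elution was 0.3/0.5/1.0 M KCl; the 0.5 M eluate went to MS (human UniProt search). Unboiled fractions: 4–20% SDS-PAGE, polyclonal anti-thrombin 1 µg/ml overnight 4°C, LI-COR detection.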

P. aeruginosa PA14 [1] = assay: Polyamine toxicity for PA14; format: cell-based, Pseudomonas aeruginosa; settings: 10^6 cfu/ml PA14, 30 mOsm/l, alamarBlue; n = 3 experiments
P. aeruginosa PA14 [2] = format: cell-based, Pseudomonas aeruginosa; settings: for minimum inhibitory concentration (MIC): PA14, CFU assay
[3] = Solubility of synthetic loop peptides in solvents; format: physicochemical; settings: lyophilized synthetic peptide, acetylated and amidated
Summary of the method: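 Synthetic outer-loop peptides were N-acetylated and C-amidated, ≥95% HPLC purity, and stored lyophilized at −80°C. Each was […] as required before competition binding at 0–250 µM.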

[4] = test system: ^14C-spermidine uptake by PA14; assay: Polyamine transport assay; format: cell-based, Pseudomonas aeruginosa; settings: 10 and 25 µM, 45 min 35°C pretreatment, n = 3 experiments
Summary of the method: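 PA14 (0.8×10^8 cfu in 100 µl dilute phosphate saline) was pre-incubated 45 min at 35°C with or without 10 or 25 µM test peptide. Cells were then given 1 µl of 10 mM [1,4-14C]spermidine stock (0.1 mCi/ml) for 15 min at 35°C. Pellets were washed four times with phosphate-buffered saline and counted by liquid scintillation, last wash also counted. Molecules per cell were estimated from a spermidine standard curve.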

P. aeruginosa PA14 [5] = assay: N-104 resistance assay over 30 generations; format: cell-based, Pseudomonas aeruginosa; settings: through 30 generations, sub-MIC and MIC exposure; n = 2 experiments
[6] = test system: PA14 feoB, potH and yaiW transposon mutants; assay: CFU killing assay of PA14 transposon mutants; format: cell-based, Pseudomonas aeruginosa; settings: 10^6 cfu/ml, 30 mOsm/l; n = 3 experiments
Summary of the method: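 Suspensions were exposed to test peptide or left untreated ~8 h at 35°C. 2 µl were spotted on LB agar, with or without selective antibiotic, incubated overnight at 37°C and imaged; n = 3 experiments.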

[7] = test system: PA14 pathogenesis in C. elegans N2; assay: C. elegans - PA14 liquid infection; format: in vivo, Caenorhabditis elegans; settings: SYTOX Orange uptake of dead worms
Summary of the method: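 Young adult worms (raised from L1 on NGM with E. coli OP50 at room temperature, washed off in M9, pelleted 1200×g 2 min) were placed ~50 per well in 150 µl 90% M9/10% LB. They were incubated aerobically with an equal volume of PA14, feoB/potH/yaiW transposon mutants, or OP50, diluted to 10^7 cfu/ml and pre-treated with 50 µM test peptide for 5 h at 35°C. After 3 days, equal volume 6 µM SYTOX Orange was added; imaged next day, transmitted and 535/610 nm fluorescence.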

EDASSDSTGADPAQEAGTSKPNEE-NH2 [C-95]
binding of His tagged PotH to column immobilized peptide (PotH): Neither bound
binding of His tagged FeoB to column immobilized peptide (FeoB): Neither bound
capture of thrombin from human tears by column immobilized peptide (thrombin): None bound

NCCCCNCCCN [spermidine]
concentrations toxic for PA14 (P. aeruginosa PA14 [1]): greater than 100 µM
effect of exogenous polyamine on N-104 bactericidal activity (P. aeruginosa PA14 [2]; PA14, 5 µM N-104 plus polyamine at or below 100 µM, n = 3 experiments): inhibited N-104 bactericidal activity in a concentration-dependent manner

Ac-INIGGALQP-NH2 [FeoB outer loop 1 synthetic peptide]
solubility in water and organic solvents [3]: not water, DMSO, methanol, isopropanol nor acetonitrile soluble
solvent in which the peptide dissolved [3]: formic or acetic acid

Ac-AQKLLKKFSSLKPWA [N-104:L114S]
minimum inhibitory concentration (MIC) (P. aeruginosa PA14 [2]): 2 µM

Ac-GAFFGQGGA-NH2 [FeoB outer loop 3 synthetic peptide]
solubility in water and organic solvents [3]: not water, DMSO, methanol, isopropanol nor acetonitrile soluble
solvent in which the peptide dissolved [3]: ammonia water and acetic acid

Ac-AQKLLKKFSLSKPWA [N-104:L115S]
minimum inhibitory concentration (MIC) (P. aeruginosa PA14 [2]): 2 µM

Ac-AKAGKGMHGGVPGG-NH2 [N-80/C-25]
effect on ^14C-spermidine uptake [4]: almost similar inhibitory effect

Ac-AQKLLKKFSLLKPWA [N-104]
binding of His tagged PotH to column immobilized peptide (PotH): high affinity ligation
development of resistance of PA14 (P. aeruginosa PA14 [5]): No stable resistance
binding of His tagged FeoB to column immobilized peptide (FeoB): high affinity ligation
dependence of PA14 killing efficacy on osmolarity (P. aeruginosa PA14 [2]; two osmolalities (30 and 300 mOsm/l)): efficacy diminishes as osmolarity increases
capture of thrombin from human tears by column immobilized peptide (thrombin): binds
killing of PA14 transposon mutant lacking YaiW [6]: partially resistant
effect of peptide alone on C. elegans [7]: no apparent effect
